Laboratory results: PubChem BioAssay AID463079 (The Scripps Research Institute Molecular Screening Center, 2010)
Hit rate of the full screen: of about 330,000 compounds, about 2,000 (0.61%) were called active. Only a selection was taken, and actives are over-represented in it overall. Values without a mark were called inactive.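 The calls were made as follows: active = inhibition above that plate's mean sample inhibition plus 3 SD (cut at about 26% in these data); inactive = the rest.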

Test: nonselective Gq signaling inhibition in CHO cells – cell-based, fluorescence, Fluo-8 calcium dye, counter-screen for OX1R antagonist project, primary screen (AID 463079);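 also: 0% = ATP-challenged DMSO wells and 100% = DMSO wells without ATP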
Conditions: parental CHO-K1, ATP-induced calcium, Fluo-8 fluorescence; at 5.6 µM; hits give high values
Summary of the method: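 Measured by: calcium-sensitive Fluo-8 fluorescence / Test system: CHO parental line / Controls: ATP-challenged DMSO wells low, unchallenged DMSO wells high / Measure: % inhibition / Compound: single nominal dose of 5.6 µM per compound / Replicates: single well per compound, no replicates / Reagent: ATP as calcium-mobilizing challenge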

| SMILES | inhibition |
| --- | --- |
| CCCCn1c(N)c(N(CCOC)C(=O)c2cccc(OCc3ccccc3)c2)c(=O)[nH]c1=O | -12.8% |
| COCCCNC(=O)CN1C(=O)CSc2ccc(S(=O)(=O)N3CCOCC3)cc21 | -10.9% |
| Cc1ccccc1OCC(=O)Nc1ccc2c(c1)ncn2C | 17.8% |
| COc1cc(OC)cc(C(=O)NCC(=O)OCC(=O)NC(C)CCc2ccccc2)c1 (stereo not drawn) | -9.76% |
| O=C(CNC(=O)C(c1ccccc1)c1ccccc1)N/N=C\c1ccc2c(c1)OCO2 | 2.64% |
| OC(CNCCc1ccc(Cl)cc1Cl)COc1ccccc1 (stereo not drawn) | -7.3% |
| CC(C)Cc1nnc(NC(=O)CCNC(=O)c2ccccc2Cl)s1 | -7.69% |
| Cc1ccccc1OCC(=O)Nc1ccc(N2CCN(C(=O)C(C)C)CC2)c(Cl)c1 | 29.7% (active) |
| CN(C)c1ccc(/C=C2\NC(=S)N(Cc3ccccc3)C2=O)cc1 | 70.7% (active) |
| COc1cccc(CC(=O)OCC(=O)NCc2ccc3c(c2)OCO3)c1 | -4.2% |
| O=C(NC(Cc1ccccc1)C(=O)N1CCCC(C(F)(F)F)C1)c1ccccc1 (stereo not drawn) | -16.7% |
| CNC(=O)NC(=O)CSc1nnc(-c2ccc(F)cc2)n1CC1CCCO1 (stereo not drawn) | -7.71% |
| CC(OC(=O)/C=C/c1ccccc1)C(=O)Nc1ccc(C(N)=O)cc1 (stereo not drawn) | -8.76% |
| Cc1occc(=O)c1OCc1ccc(F)cc1 | -7.75% |
| COc1ccc(-n2c(C)cc(C(=O)COC(=O)c3cc(OC)c(OC)cc3NC(=O)c3cccs3)c2C)cc1 | -15.5% |
| Cc1cc(C)c(C)c(S(=O)(=O)Nc2cccnc2)c1C | -11.2% |
| CCC(=O)Nc1ccc(C(=O)CSc2nnc(CNc3ccc(Cl)cc3)o2)cc1OC | 39.8% (active) |
| Cc1ccc(-n2[nH]c(C)c(/C=N/NC(=O)c3cccc([N+](=O)[O-])c3)c2=O)cc1C | -2.1% |
| Cc1cc(C)c2nc(SCC(=O)N(C)C3CCS(=O)(=O)C3)cc(C)c2c1 (stereo not drawn) | -7.05% |
| CN(Cc1cccnc1)C(=O)c1cc(COc2ccc3ncccc3c2)on1 | 41.8% (active) |
| CC(C)OCCCNc1ncnc2c1[nH]c1ccc(F)cc12 | 58.6% (active) |
| CC(NC(=S)Nc1ccc(OC(F)F)cc1)c1ccc(F)cc1 (stereo not drawn) | 14.7% |
| COCCN(C(=O)CCC(=O)Nc1nccs1)C(C(=O)NCCC(C)C)c1ccc(F)cc1 (stereo not drawn) | -13% |
| CC(C)CNC(=O)c1cc(-c2ccc(Br)cc2)on1 | -10.3% |
| CCCC(C(=O)n1nc(C)cc1C)C(NS(=O)(=O)c1ccc(C)cc1)c1ccccc1 (stereo not drawn) | 40.6% (active) |
| CCc1cc2c(=O)c(-c3ccon3)c(N)oc2cc1OC | -10.2% |
| CCOC(=O)c1ccc(NC(=O)CSc2nnc(COc3ccccc3OC)n2C)cc1 | -24.5% |

| SMILES | inhibition |
| --- | --- |
| CN(C)C(=O)CCc1ccc2c3c([nH]c2c1)[C@]1(C)[C@@H](C(=O)N2CCOCC2)C[C@H](CC(=O)NCCc2ccccn2)C(=O)N1CC3 | 1.44% |
| CC(C)Cc1cc(C(=O)NCCc2ccccc2)no1 | -2.04% |
| Cc1ccc(NC(=O)c2ccc(Cl)nc2)cc1S(=O)(=O)N1CCOCC1 | -8.73% |
| O=C(CN1C(=O)NC(Cc2c[nH]c3ccccc23)C1=O)Nc1ccccc1C(F)(F)F (stereo not drawn) | -8.55% |
| Cn1nccc1C(=O)NC1CCCc2c1cnn2-c1ccc(F)cc1F (stereo not drawn) | 45.4% (active) |
| COCCOC(=O)c1[nH]c2c(c1C)C(=O)CC(c1ccc(OC)cc1)C2 (stereo not drawn) | -15.7% |
| CC(C)CNC(=O)C(=O)Nc1ccc(N(C)C)cc1 | -6.25% |
| O=C(Cc1ccc(Cl)cc1)NC(=S)Nc1ccccc1O | 39% (active) |
| Cc1c(NC(=O)CSc2cccc3cccnc23)c(=O)n(-c2ccccc2)n1C | 25.1% (active) |
| COc1cc(OC)cc(C(=O)Nc2ccc(S(=O)(=O)Nc3cc(C)on3)cc2)c1 | -3.8% |
| CCn1nccc1C(=O)Nc1ccc(Cl)c(Cl)c1 | -8.3% |
| CC(C)CC(CC(C)C)=NNC(=O)c1ccc(CSc2nncn2C)cc1 | -6.24% |
| CCCc1nnc(SCC(=O)Nc2ccc(C(=O)OCC)cc2)o1 | -6.7% |
| COc1ccc(OC)c(-c2csc(NC(=O)COC(=O)C3CC3)n2)c1 | -16.7% |
| COc1cc(NC(=O)CCNC(=O)Cn2ccc3ccccc3c2=O)cc(OC)c1OC | 0.46% |
| COc1cc(CC(=O)NCc2cccs2)cc(OC)c1OC | -12.1% |
| COc1ccc(S(=O)(=O)NCCCc2ccccc2)cc1 | 9.88% |
| CN(C(=O)CC1C(=O)NCCN1Cc1ccc(F)cc1Cl)C1CCCCC1 (stereo not drawn) | -17.1% |
| CC(C)=CCN1CCN(CCCc2ccccc2)CC1CCO (stereo not drawn) | -8.88% |
| CCCCCNC(=O)C1c2ccccc2Oc2ccccc21 | -8.91% |
| Cc1ccc(CN(Cc2cccnc2)C(=S)Nc2cccc(Cl)c2C)cc1 | -2.11% |
| N#C/C(=C\c1ccccc1)c1n[nH]c(Cn2cncn2)n1 | -15.2% |
| CC1=C(C)CC2C(=O)N(c3cccc4ccccc34)C(=O)C2C1 (stereo not drawn) | -11.3% |
| C/C(=N/NC(=O)CC(=O)N/N=C(\C)c1ccc([N+](=O)[O-])cc1)c1ccc([N+](=O)[O-])cc1 | -3.47% |
| C=C(Br)CN1CCN(CC(=C)Br)CC1 | 4.29% |
| CC[C@]1(C(=O)OC)[C@H]2C(=O)N(Cc3ccccc3)C(=O)[C@H]2[C@H]2CN=C(SCc3ccccc3)N21 | -23.1% |
